Test results from ChEMBL document CHEMBL1142063, “Synthesis of omeprazole analogues and evaluation of these as potential inhibitors of the multidrug efflux pump NorA of Staphylococcus aureus” (2007).
Active and inactive are the calls of the source. No cut-off for these calls is given here.

What was measured:
Staphylococcus aureus [1] = test: Increase in 16 ug/ml Norfloxacin accumulation in Staphylococcus aureus SA1199B mutant overexpressing NorA measured per milligram of cell protein at 128 ug/ml after 20 mins; format: functional, organism-based
Outline: (§1)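 SA-1199B was grown to mid-exponential phase in MH broth (4–5 h, 37°C, shaken), then washed and resuspended in 50 mM sodium phosphate, pH 7.0. Cells got norfloxacin at one-quarter MIC, alone or with inhibitor at 128 μg/ml. At 5–20 min, cells were spun through silicone-paraffin oil into orthophosphoric acid. Norfloxacin was measured by HPLC fluorescence (ex 240/[…]) as ng/mg BCA protein. Means of triplicate experiments.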

Staphylococcus aureus [2] = test: Increase in 30 ug chloramphenicol antibacterial activity against Staphylococcus aureus SA1199B mutant overexpressing NorA at 16 ug/ml by disk diffusion method; format: functional
Outline: (§2)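 Agar diffusion on Mueller-Hinton agar (adjusted to 20 μg/ml Ca²⁺ and 10 μg/ml Mg²⁺), used plain or with the efflux inhibitor incorporated at the stated concentration. Disks were 5 μg for the fluoroquinolones and 30 μg for chloramphenicol. Plates were incubated overnight at 37°C, and inhibition zone diameters were measured. Values are means of at least three independent experiments.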

Staphylococcus aureus [3] = test: Increase in 5 ug moxifloxacin antibacterial activity against Staphylococcus aureus SA1199B mutant overexpressing NorA at 128 ug/ml by disk diffusion method; format: functional; outline: as §2
Staphylococcus aureus [4] = test: Increase in 5 ug Norfloxacin antibacterial activity against Staphylococcus aureus SA1199B mutant overexpressing NorA at 32 ug/ml by disk diffusion method; format: functional; outline: as §2
Staphylococcus aureus [5] = test: Increase in 16 ug/ml Norfloxacin accumulation in Staphylococcus aureus SA1199B mutant overexpressing NorA measured per mg of cell protein at 128 ug/ml after 5 mins; format: functional, organism-based; outline: as §1
Staphylococcus aureus [6] = test: Increase in 5 ug sparfloxacin antibacterial activity against Staphylococcus aureus SA1199B mutant overexpressing NorA at 128 ug/ml by disk diffusion method; format: functional; outline: as §2
Staphylococcus aureus [7] = test: Increase in 2 ug/ml Norfloxacin antibacterial activity against wild type Staphylococcus aureus SA1199 at 128 ug/ml by checker board method; format: functional
Staphylococcus aureus [8] = test: Increase in 5 ug ofloxacin antibacterial activity against Staphylococcus aureus SA1199B mutant overexpressing NorA at 128 ug/ml by disk diffusion method; format: functional; outline: as §2
Staphylococcus aureus [9] = test: Increase in 30 ug chloramphenicol antibacterial activity against Staphylococcus aureus SA1199B mutant overexpressing NorA at 128 ug/ml by disk diffusion method; format: functional; outline: as §2
Staphylococcus aureus [10] = test: Increase in 5 ug sparfloxacin antibacterial activity against Staphylococcus aureus SA1199B mutant overexpressing NorA at 16 ug/ml by disk diffusion method; format: functional; outline: as §2
Staphylococcus aureus [11] = test: Increase in 30 ug chloramphenicol antibacterial activity against Staphylococcus aureus SA1199B mutant overexpressing NorA at 32 ug/ml by disk diffusion method; format: functional; outline: as §2
Staphylococcus aureus [12] = test: Increase in 5 ug levofloxacin antibacterial activity against Staphylococcus aureus SA1199B mutant overexpressing NorA at 32 ug/ml by disk diffusion method; format: functional; outline: as §2
Staphylococcus aureus [13] = test: Increase in 5 ug moxifloxacin antibacterial activity against Staphylococcus aureus SA1199B mutant overexpressing NorA at 32 ug/ml by disk diffusion method; format: functional; outline: as §2
Staphylococcus aureus [14] = test: Increase in 5 ug ofloxacin antibacterial activity against Staphylococcus aureus SA1199B mutant overexpressing NorA at 64 ug/ml by disk diffusion method; format: functional; outline: as §2
Staphylococcus aureus [15] = test: Increase in 64 ug/ml Norfloxacin antibacterial activity against Staphylococcus aureus SA1199B mutant overexpressing NorA at 128 ug/ml by checker board method; format: functional
Staphylococcus aureus [16] = test: Increase in 5 ug ofloxacin antibacterial activity against Staphylococcus aureus SA1199B mutant overexpressing NorA at 16 ug/ml by disk diffusion method; format: functional; outline: as §2
Staphylococcus aureus [17] = test: Increase in 5 ug ciprofloxacin antibacterial activity against Staphylococcus aureus SA1199B mutant overexpressing NorA at 128 ug/ml by disk diffusion method; format: functional; outline: as §2
Staphylococcus aureus [18] = test: Increase in 5 ug levofloxacin antibacterial activity against Staphylococcus aureus SA1199B mutant overexpressing NorA at 128 ug/ml by disk diffusion method; format: functional; outline: as §2
Staphylococcus aureus [19] = test: Increase in 5 ug levofloxacin antibacterial activity against Staphylococcus aureus SA1199B mutant overexpressing NorA at 16 ug/ml by disk diffusion method; format: functional; outline: as §2
Staphylococcus aureus [20] = test: Increase in 16 ug/ml Norfloxacin accumulation in wild type Staphylococcus aureus SA1199 at 128 ug/ml after 20 mins; format: functional
Outline: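 Mid-exponential SA-1199 cells were washed and resuspended in 50 mM sodium phosphate, pH 7.0. They were exposed at time zero to norfloxacin at one-quarter MIC, alone or with EPI at 128 μg/ml. At 5–20 min, cells were spun through silicone-paraffin oil into orthophosphoric acid. Lysate norfloxacin was measured by C18 HPLC with fluorescence detection (ex 240, em 280 nm) and normalized to BCA protein (ng/mg). Triplicate experiments, mean reported.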

Staphylococcus aureus [21] = test: Increase in 30 ug chloramphenicol antibacterial activity against Staphylococcus aureus SA1199B mutant overexpressing NorA at 64 ug/ml by disk diffusion method; format: functional; outline: as §2
Staphylococcus aureus [22] = test: Increase in 5 ug Norfloxacin antibacterial activity against Staphylococcus aureus SA1199B mutant overexpressing NorA at 64 ug/ml by disk diffusion method; format: functional; outline: as §2
Staphylococcus aureus [23] = test: Increase in 5 ug sparfloxacin antibacterial activity against Staphylococcus aureus SA1199B mutant overexpressing NorA at 32 ug/ml by disk diffusion method; format: functional; outline: as §2
Staphylococcus aureus [24] = test: Antibacterial activity against Staphylococcus aureus; format: functional
Outline: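 Tube broth dilution MIC against SA-1199 and NorA-overproducing SA-1199B in Mueller-Hinton broth with 20 μg/ml Ca²⁺ and 10 μg/ml Mg²⁺. Inoculum was a 4–5 h 37°C culture diluted 1/10 (≈10⁶ CFU/ml). Compound range was 512 to 1 μg/ml, dissolved in DMSO (final ≤4%).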

Staphylococcus aureus [25] = test: Increase in 5 ug Norfloxacin antibacterial activity against Staphylococcus aureus SA1199B mutant overexpressing NorA at 128 ug/ml by disk diffusion method; format: functional; outline: as §2
Staphylococcus aureus [26] = test: Increase in 5 ug moxifloxacin antibacterial activity against Staphylococcus aureus SA1199B mutant overexpressing NorA at 64 ug/ml by disk diffusion method; format: functional; outline: as §2
Staphylococcus aureus [27] = test: Increase in 5 ug moxifloxacin antibacterial activity against Staphylococcus aureus SA1199B mutant overexpressing NorA at 16 ug/ml by disk diffusion method; format: functional; outline: as §2
Staphylococcus aureus [28] = test: Increase in 16 ug/ml Norfloxacin accumulation in Staphylococcus aureus SA1199B mutant overexpressing NorA at 128 ug/ml after 20 mins; format: functional; outline: as §1
Staphylococcus aureus [29] = test: Increase in 5 ug sparfloxacin antibacterial activity against Staphylococcus aureus SA1199B mutant overexpressing NorA at 64 ug/ml by disk diffusion method; format: functional; outline: as §2
Staphylococcus aureus [30] = test: Increase in 5 ug ofloxacin antibacterial activity against Staphylococcus aureus SA1199B mutant overexpressing NorA at 32 ug/ml by disk diffusion method; format: functional; outline: as §2
Staphylococcus aureus [31] = test: Increase in 5 ug levofloxacin antibacterial activity against Staphylococcus aureus SA1199B mutant overexpressing NorA at 64 ug/ml by disk diffusion method; format: functional; outline: as §2
Staphylococcus aureus [32] = test: Increase in 5 ug ciprofloxacin antibacterial activity against Staphylococcus aureus SA1199B mutant overexpressing NorA at 64 ug/ml by disk diffusion method; format: functional; outline: as §2
Staphylococcus aureus [33] = test: Increase in 5 ug Norfloxacin antibacterial activity against Staphylococcus aureus SA1199B mutant overexpressing NorA at 16 ug/ml by disk diffusion method; format: functional; outline: as §2
Staphylococcus aureus [34] = test: Increase in 5 ug ciprofloxacin antibacterial activity against Staphylococcus aureus SA1199B mutant overexpressing NorA at 32 ug/ml by disk diffusion method; format: functional; outline: as §2
Staphylococcus aureus [35] = test: Increase in 5 ug ciprofloxacin antibacterial activity against Staphylococcus aureus SA1199B mutant overexpressing NorA at 16 ug/ml by disk diffusion method; format: functional; outline: as §2
Staphylococcus aureus [36] = test: Increase in 16 ug/ml Norfloxacin antibacterial activity against Staphylococcus aureus SA1199B mutant overexpressing NorA at 128 ug/ml after 24 hrs by time-kill curve method; format: functional, organism-based
Outline: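 Log-phase SA-1199B inoculum at 10⁶ CFU/ml in MH broth with norfloxacin 16 μg/ml plus inhibitor 128 μg/ml, 37°C. Viable counts were taken by dilution plating in triplicate on MH agar at 0, 2, 4, 8 and 24 h. Results are expressed as log percentage survival, means of three experiments. Sensitivity limit was 1 log₁₀ CFU/ml.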

Staphylococcus aureus [37] = test: Antibacterial activity against Staphylococcus aureus SA1199 at 5 ug by disk diffusion method; settings: read-out: IZ

COc1ccc2[nH]c([S+]([O-])Cc3ncc(C)c(OC)c3C)nc2c1 (stereo unspecified) [OMEPRAZOLE]
Drug uptake (Staphylococcus aureus [1]): 400 ng/mg | inhibition zone (IZ) (Staphylococcus aureus [2]): 24 mm | inhibition zone (IZ) (Staphylococcus aureus [3]): 30 mm | inhibition zone (IZ) (Staphylococcus aureus [4]): 6 mm | Drug uptake (Staphylococcus aureus [5]): 270 ng/mg | inhibition zone (IZ) (Staphylococcus aureus [6]): 28 mm | MIC (Staphylococcus aureus [7]): 1 µg/mL | inhibition zone (IZ) (Staphylococcus aureus [8]): 23 mm | inhibition zone (IZ) (Staphylococcus aureus [9]): 25 mm | inhibition zone (IZ) (Staphylococcus aureus [10]): 26 mm | inhibition zone (IZ) (Staphylococcus aureus [11]): 24 mm | inhibition zone (IZ) (Staphylococcus aureus [12]): 21 mm | inhibition zone (IZ) (Staphylococcus aureus [13]): 27 mm | inhibition zone (IZ) (Staphylococcus aureus [14]): 20 mm | MIC (Staphylococcus aureus [15]): 8 µg/mL | inhibition zone (IZ) (Staphylococcus aureus [16]): 18 mm | inhibition zone (IZ) (Staphylococcus aureus [17]): 22 mm | inhibition zone (IZ) (Staphylococcus aureus [18]): 25 mm | inhibition zone (IZ) (Staphylococcus aureus [19]): 21 mm | Activity (Staphylococcus aureus [20]): 10% | inhibition zone (IZ) (Staphylococcus aureus [21]): 24 mm | inhibition zone (IZ) (Staphylococcus aureus [22]): 12 mm | inhibition zone (IZ) (Staphylococcus aureus [23]): 27 mm | MIC (Staphylococcus aureus [24]): > 512 µg/mL | inhibition zone (IZ) (Staphylococcus aureus [25]): 14 mm | inhibition zone (IZ) (Staphylococcus aureus [26]): 29 mm | inhibition zone (IZ) (Staphylococcus aureus [27]): 27 mm | Activity (Staphylococcus aureus [28]): 40% | inhibition zone (IZ) (Staphylococcus aureus [29]): 27 mm | inhibition zone (IZ) (Staphylococcus aureus [30]): 18 mm | inhibition zone (IZ) (Staphylococcus aureus [31]): 23 mm | inhibition zone (IZ) (Staphylococcus aureus [32]): 19 mm | inhibition zone (IZ) (Staphylococcus aureus [33]): 6 mm | inhibition zone (IZ) (Staphylococcus aureus [34]): 15 mm | inhibition zone (IZ) (Staphylococcus aureus [35]): 13 mm

COc1ccc2[nH]c([S+]([O-])Cc3nc4cc(Cl)ccc4n4cccc34)nc2c1 (stereo unspecified)
Drug uptake (Staphylococcus aureus [1]): 400 ng/mg | inhibition zone (IZ) (Staphylococcus aureus [3]): 28 mm | Drug uptake (Staphylococcus aureus [5]): 270 ng/mg | inhibition zone (IZ) (Staphylococcus aureus [6]): 28 mm | MIC (Staphylococcus aureus [7]): 1 µg/mL | inhibition zone (IZ) (Staphylococcus aureus [8]): 26 mm | inhibition zone (IZ) (Staphylococcus aureus [9]): 27 mm | MIC (Staphylococcus aureus [15]): 4 µg/mL | inhibition zone (IZ) (Staphylococcus aureus [17]): 25 mm | inhibition zone (IZ) (Staphylococcus aureus [18]): 27 mm | Activity (Staphylococcus aureus [20]): 10% | Activity (Staphylococcus aureus [36]): Active | MIC (Staphylococcus aureus [24]): > 512 µg/mL | inhibition zone (IZ) (Staphylococcus aureus [25]): 18 mm | Activity (Staphylococcus aureus [28]): 40%

C[C@H]1COc2c(N3CCN(C)CC3)c(F)cc3c(=O)c(C(=O)O)cn1c23 [LEVOFLOXACIN]
zone of inhibition at 5 µg/disc (Staphylococcus aureus [37]): 30 mm
